Where two headings read alike, the source gives them in different places.
Assays:
[1] = tested on: patients with advanced solid tumors; details: cited from earlier work
FGFR = details: AL3810 compared with sorafenib; cited from earlier work
[2] = tested on: patients with recurrent and metastatic nasopharyngeal carcinoma (RM-NPC); assay: Safety and tolerability; format: in vivo, human
Method in brief: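 Safety was the primary endpoint, assessed separately in two randomised arms of pretreated RM-NPC patients given test compound 10 mg orally: daily on a 4-week cycle, or 3 weeks on/1 week off. Adverse events were graded by CTCAE version 4.03. The safety set comprised patients who took at least one dose. TEAEs and TRAEs, including those leading to dose reduction, interruption or discontinuation, were tabulated per arm.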

[3] = tested on: patients with recurrent and metastatic nasopharyngeal carcinoma (RM-NPC); assay: Antitumor efficacy; format: in vivo, human; details: for time to response: radiologic assessment every 8 weeks
Method in brief: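 Patients with pretreated RM-NPC were randomised to two arms, each evaluated separately (10 per arm). Both arms took test compound 10 mg orally daily: intermittent arm 3 weeks on/1 week off, continuous arm daily on a 4-week cycle. The investigator assessed response by RECIST 1.1. ORR was CR or PR as best overall response. DCR was confirmed CR, confirmed PR or SD lasting ≥4 weeks from randomisation.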

[4] = continuous arm (10 mg p.o. daily, 4-week cycle), n = 10
[5] = intermittent arm (10 mg p.o., 3 weeks on/1 week off), n = 10
[6] = intermittent arm, n = 10, listed as lucitanib

Which “tolerability of continuous dosing” value ([1]; continuous 15 mg daily dose, arterial hypertension) does the source give for `CNC(=O)c1cccc2cc(Oc3ccnc4cc(OCC5(N)CC5)c(OC)cc34)ccc12` [Lucitanib] here?
The value was “unsustainable beyond three cycles”.

What about the “partial response / ORR” value ([1]; patients with FGF-aberrant (FGFR1- or FGF3/4/19-amplified) breast cancer) of the same molecule?
Its value is 50%.

What about the “median PFS” value ([1]; patients with FGF-aberrant breast cancer) of the same molecule?
Its value is 40.4 weeks.

And the “median PFS” value ([1]; patients with angiogenesis-sensitive disease)?
The value was 25 weeks.

And the “potency against FGFR” value (FGFR)?
The value was “more potent”.

What about the “patients with at least one TEAE” value ([2]; all patients, both arms) of the same molecule?
Its value is “All patients”.

And the “serious TRAEs” value ([2]; all patients, both arms)?
Its value is “No patients experienced serious TRAEs”.

What about the “patients with Grade ≥3 related TEAEs” value ([2]; all patients, both arms (7/20)) of the same molecule?
Its value is 35%.

And the “TRAE: Hypothyroidism” value ([2]; continuous arm)?
Its value is 60%.

And the “grade ≥3 TRAE: decreased platelet count” value ([2]; continuous arm)?
Its value is 10%.

And the “grade ≥3 TRAE: hypertension” value ([2]; continuous arm)?
Its value is 30%.

What about the “grade ≥3 TRAE: increased AST” value ([2]; continuous arm) of the same molecule?
Its value is 10%.

And the “grade ≥3 TRAE: proteinuria” value ([2]; continuous arm)?
The value was 20%.

What about the “patients with at least one treatment-related AE (TRAE)” value ([2]; continuous arm) of the same molecule?
The value was “One hundred”.

And the “patients with Grade ≥3 related TEAEs” value ([2]; continuous arm (5/10))?
Its value is 50%.

And the “patients with Grade ≥3 related TRAEs” value ([2]; continuous arm (5/10))?
The value was 50%.

And the “Drug-related AE: Cough” value ([2]; continuous arm, n = 10)?
Its value is 2 (20.0) n (%).

And the “Drug-related AE: Diarrhea” value ([2]; continuous arm, n = 10)?
Its value is 3 (30.0) n (%).

What about the “Drug-related AE: Epistaxis” value ([2]; continuous arm, n = 10) of the same molecule?
Its value is 5 (50.0) n (%).

And the “Drug-related AE: Free thyroxine decreased” value ([2]; continuous arm, n = 10)?
Its value is 3 (30.0) n (%).

And the “Drug-related AE: Hypertension” value ([2]; continuous arm, n = 10)?
Its value is 10 (100.0) n (%).

And the “Drug-related AE: Hypochloremia” value ([2]; continuous arm, n = 10)?
The value was 3 (30.0) n (%).

And the “Drug-related AE: Platelet count decreased” value ([2]; continuous arm, n = 10)?
The value was 3 (30.0) n (%).

What about the “Drug-related AE: Proteinuria” value ([2]; continuous arm, n = 10) of the same molecule?
The value was 10 (100.0) n (%).

And the “Drug-related AE: Skin rash” value ([2]; continuous arm, n = 10)?
The value was 3 (30.0) n (%).

And the “Drug-related AE: TSH increased” value ([2]; continuous arm, n = 10)?
The value was 3 (30.0) n (%).

What about the “Drug-related adverse events: All” value ([2]; continuous arm, n = 10) of the same molecule?
The value was 10 (100.0) n (%).

And the “Grade ≥3 TEAE” value ([2]; continuous arm, n = 10)?
The value was 5 (50) n (%).

What about the “Grade ≥3 TRAE” value ([2]; continuous arm, n = 10) of the same molecule?
Its value is 5 (50) n (%).

What about the “Serious TRAE” value ([2]; continuous arm, n = 10) of the same molecule?
Its value is 0 n (%).

And the “TRAE lead to dose discontinuation” value ([2]; continuous arm, n = 10)?
Its value is 0 n (%).

What about the “TRAE lead to dose interruption” value ([2]; continuous arm, n = 10) of the same molecule?
The value was 5 (50) n (%).

What about the “TRAE: Hypothyroidism” value ([2]; intermittent arm) of the same molecule?
The value was 50%.

What about the “grade ≥3 TRAE: decreased platelet count” value ([2]; intermittent arm) of the same molecule?
The value was 0%.

And the “grade ≥3 TRAE: hypertension” value ([2]; intermittent arm)?
The value was 0%.

And the “grade ≥3 TRAE: increased AST” value ([2]; intermittent arm)?
The value was 0%.

What about the “grade ≥3 TRAE: proteinuria” value ([2]; intermittent arm) of the same molecule?
The value was 0%.

And the “patients with at least one treatment-related AE (TRAE)” value ([2]; intermittent arm)?
Its value is 90%.

And the “Drug-related AE: AST increased” value ([2]; intermittent arm, n = 10)?
The value was 0 n (%).

And the “Drug-related AE: Backache” value ([2]; intermittent arm, n = 10)?
Its value is 0 n (%).

And the “Drug-related AE: Cough” value ([2]; intermittent arm, n = 10)?
Its value is 3 (30.0) n (%).

And the “Drug-related AE: Diarrhea” value ([2]; intermittent arm, n = 10)?
The value was 0 n (%).

What about the “Drug-related AE: Free thyroxine decreased” value ([2]; intermittent arm, n = 10) of the same molecule?
Its value is 1 (10.0) n (%).

What about the “Drug-related AE: Hypochloremia” value ([2]; intermittent arm, n = 10) of the same molecule?
Its value is 1 (10.0) n (%).

What about the “Drug-related AE: Hypothyroidism” value ([2]; intermittent arm, n = 10) of the same molecule?
Its value is 5 (50.0) n (%).

And the “Drug-related AE: Platelet count decreased” value ([2]; intermittent arm, n = 10)?
Its value is 1 (10.0) n (%).

What about the “Drug-related AE: Proteinuria” value ([2]; intermittent arm, n = 10) of the same molecule?
The value was 5 (50.0) n (%).

And the “Drug-related AE: Serum creatinine (Scr) increased” value ([2]; intermittent arm, n = 10)?
The value was 1 (10.0) n (%).

And the “Drug-related AE: Skin rash” value ([2]; intermittent arm, n = 10)?
The value was 0 n (%).

And the “Drug-related AE: TSH increased” value ([2]; intermittent arm, n = 10)?
Its value is 1 (10.0) n (%).

What about the “Drug-related AE: Weight loss” value ([2]; intermittent arm, n = 10) of the same molecule?
The value was 0 n (%).

And the “Grade ≥3 TEAE” value ([2]; intermittent arm, n = 10)?
Its value is 2 (20) n (%).

What about the “Grade ≥3 TRAE” value ([2]; intermittent arm, n = 10) of the same molecule?
The value was 0 n (%).

And the “Serious TRAE” value ([2]; intermittent arm, n = 10)?
The value was 0 n (%).

What about the “TRAE lead to dose discontinuation” value ([2]; intermittent arm, n = 10) of the same molecule?
Its value is 1 (10) n (%).

And the “TRAE lead to dose interruption” value ([2]; intermittent arm, n = 10)?
The value was 2 (20) n (%).

What about the “TRAE lead to dose reduction” value ([2]; intermittent arm, n = 10) of the same molecule?
Its value is 0 n (%).

What about the duration of response ([3]; all three responders, both arms) of the same molecule?
Its duration of response is “more than 1 year”.

And the time to response ([3]; all three responders)?
The time to response was “observed by the first evaluation”.

What about the time to response ([3]; all three responders, listed as lucitanib) of the same molecule?
The time to response was “at the first evaluation”.

And the “Best response PR” value [3, 4]?
The value was “n = 2 (20%) n (%)”.

What about the “Response assessment CR” value [3, 4] of the same molecule?
Its value is “n = 0 (0%) n (%)”.

What about the “Best response PR” value ([3]; continuous arm (10 mg p.o. daily, 4-week cycle), n = 10, listed as lucitanib) of the same molecule?
Its value is 2 (20) n (%).

What about the “Best response PD” value ([3]; continuous arm, n = 10) of the same molecule?
Its value is 1 (10) n (%).

And the “Best response SD” value ([3]; continuous arm, n = 10)?
The value was 7 (70) n (%).

What about the DCR ([3]; continuous arm, n = 10) of the same molecule?
Its DCR is 90%.

What about the ORR ([3]; continuous arm, n = 10) of the same molecule?
The ORR was 20%.

And the “Response assessment OTHER” value ([3]; continuous arm, n = 10)?
Its value is “n = 0 (0%) n (%)”.

What about the “median PFS” value ([3]; continuous arm, n = 10, 90% CI 3.5 to NE) of the same molecule?
The value was 3.73 months.

What about the “Best response PR” value [3, 5] of the same molecule?
Its value is 1 (10) n (%).

What about the “Response assessment CR” value [3, 5] of the same molecule?
Its value is “n = 0 (0%) n (%)”.

And the “Best response SD” value ([3]; intermittent arm, n = 10)?
The value was “n = 5 (50%) n (%)”.

And the “median PFS” value ([3]; intermittent arm, n = 10, 90% CI 1.74 to 7.36)?
Its value is 3.68 months.

What about the “Best response PD” value [3, 6] of the same molecule?
Its value is 3 (30) n (%).

And the “Best response SD” value [3, 6]?
Its value is 5 (50) n (%).

What about the DCR [3, 6] of the same molecule?
The DCR was 60%.

And the ORR [3, 6]?
The ORR was 10%.

And the “sustained response, patients still on treatment” value ([3]; two responders still on treatment at last follow-up)?
Its value is over 3 years.

From publication PMC9177108 (The Oncologist, 2022)
